NR2E3 ag-1 – NR2E3 agonists in two-hybrid cells, primary screen, cell-based, luminescence, CHO-S, Gal4-NCOR/VP16-NR2E3 | inhibition of corepressor binding, % at 3.98 µM | hit rate 0.35% among 360,000 | luciferase | AID 602229, 2012;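 active = inhibition above the mean of all tested compounds plus 3 SD, cut at about 70% in these data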;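 also: higher means lower luciferase signal from less NR2E3 corepressor binding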
Target sequence (Q9Y5X4 whole entry, looked up, the tested form may be a part): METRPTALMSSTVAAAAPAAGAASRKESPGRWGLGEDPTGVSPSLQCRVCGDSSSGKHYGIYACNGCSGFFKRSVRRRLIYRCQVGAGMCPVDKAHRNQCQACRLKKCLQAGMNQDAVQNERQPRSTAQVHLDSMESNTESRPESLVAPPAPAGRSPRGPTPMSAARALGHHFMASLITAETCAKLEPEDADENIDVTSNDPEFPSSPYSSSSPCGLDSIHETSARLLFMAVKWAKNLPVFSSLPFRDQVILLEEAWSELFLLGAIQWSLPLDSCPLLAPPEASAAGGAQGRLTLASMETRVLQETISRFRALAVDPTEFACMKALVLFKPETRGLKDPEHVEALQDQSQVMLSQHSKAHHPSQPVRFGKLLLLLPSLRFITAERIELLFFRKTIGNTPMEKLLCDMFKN
HIF activator – HIF pathway transcriptional activators, primary screen, cell-based, U2OS HRE-luciferase, luminescence; activation, % at 7.5 µM (by protocol); U2OS HRE-luciferase reporter; normalized: DMSO 0%, desferrioxamine 100%; hit rate 0.32% among 300,000; AID 1910, 2009;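 active = mean activation of at least 10% of the iron chelator positive control signal, with at least half of replicates also reaching 10%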
EBV LMP1 NFkB – EBV LMP1-driven NF-kappaB luciferase reporter inhibitors, primary screen, cell-based, luminescence, single point. hit rate 0.69% among 350,000. AID 504558, 2011. inhibition, % at 12.5 µM. LMP1-induced NF-kappaB luciferase reporter cells; in the data active = inhibition above about 41%
TROY signal inh – inhibitors of TROY-driven NF-kB signaling, primary screen, Q293 LMP1-TROYcd cells, NF-kB luciferase, uHTS | Q293 LMP1-TROYcd NF-kB luciferase reporter, 4 h | inhibition, % at 10 µM | hit rate 0.98% among 360,000;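 active = compounds whose plate-normalised and pattern-corrected inhibition of the luciferase reporter signal at the single screening dose is 50% or more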
NR2E3 ag-2 – inhibitors of NR2E3-RetCOR corepressor binding, primary screen, NR2E3 agonist project, biochemical, TR-FRET, GST-NR2E3, biotin-RetCOR. AID 2300, 2010. inhibition of corepressor binding, % at 4.78 µM. Photoreceptor-specific nuclear receptor (Homo sapiens), Q9Y5X4. 1536-well. hit rate 0.12% among 320,000;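 active = percent inhibition above the cutoff of mean plus 3 SD of all tested compounds, set per screening campaign, cut at about 20% in these data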
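Material: NR2E3–RetCOR corepressor complex | Quantity: 1.35 nM GST-tagged NR2E3 final | Schedule: 5 h at 4 °C | Replication: Singlicate compound wells | Reagent: RetCOR corepressor, biotinylated, 7 nM | Controls: Biotin wells as high control, 0.6% DMSO wells as low control | Signal: TR-FRET, Eu(K)-anti-GST donor, streptavidin-D2 acceptor, ex 340, em 617/671 nm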
NR2E3 ag conf – NR2E3 agonist confirmation in cells, cell-based, luminescence, CHO-S two-hybrid; shares compounds with NR2E3 ag-1; CHO-S mammalian two-hybrid NR2E3-NCOR, luciferase luminescence; inhibition, % at 3.98 µM; hit rate 51% among 2,300; AID 624378, 2012;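 active = average inhibition above a cutoff equal to the mean inhibition of all tested compounds plus one SD, cut at about 70% in these data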
VP16 counter – GAL4-VP16 reporter modulators, confirmation, counter-screen for NR2E3 agonist project, cell-based, luminescence, CHO-S, high throughput; CHO-S GAL4-VP16 luciferase reporter; inhibition, % at 3.98 µM; hit rate 29% among 2,300; shares compounds with NR2E3 ag-1;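 active = mean inhibition above a cutoff equal to the average over all tested compounds plus one standard deviation, cut at about 70% in these data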;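 also: luciferase from a UAS reporter driven by GAL4-VP16 transactivation; higher means less reporter light so more repression of VP16 activity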
Large screens that a line does not name were inactive (follow-up assays come after a bar, where shown). Most compounds without a hit are left out; they make up all but 2% or so of the library.

O=[N+]([O-])c1nccn1C1C=CC(O)C(CO)O1 (stereo not drawn)	none (no result: HIF activator, EBV LMP1 NFkB, NR2E3 ag-2)
CC(NC(=S)NC1CCCCC1)c1ccc(C(C)(C)C)cc1 (stereo not drawn)	none
Cc1ccc(OCC(=O)c2cc(C)n(Cc3cccs3)c2C)c([N+](=O)[O-])n1	NR2E3 ag-1 84 | NR2E3 ag conf 93 | VP16 counter 88
COc1ccc(OC)c(/C=N/NC(=O)C(=O)NCc2cccnc2)c1	none
COCOCCn1cc(CN2CCS(=O)(=O)N(Cc3ccc(-c4ccccc4)cc3)C(C(C)C)C2=O)nn1 (stereo not drawn)	none (no result: HIF activator, NR2E3 ag-2)
OC(c1ccc(F)cc1)c1nc(-c2ccncc2)cs1 (stereo not drawn)	NR2E3 ag-1 79 (no result: HIF activator, EBV LMP1 NFkB, NR2E3 ag-2) | NR2E3 ag conf 83 | VP16 counter 71
O=C(Nc1ccccc1)C1=C[C@@H](c2ccc(C(F)(F)F)cc2)C[C@@H](OCc2ccc(CO)cc2)O1	none
O=C(NNc1c([N+](=O)[O-])cc(C(F)(F)F)cc1[N+](=O)[O-])c1ccco1	none | NR2E3 ag conf inactive | VP16 counter inactive
O=S(=O)(Nc1cccc2cccnc12)c1ccccc1	NR2E3 ag-1 86 | NR2E3 ag conf inactive | VP16 counter inactive
O=c1[nH][nH]c(-c2ccccc2)c1C=Nc1ccc(OC(F)(F)F)cc1	none | NR2E3 ag conf inactive | VP16 counter inactive
O=C(CC1(O)C(=O)Nc2ccc(Br)cc21)c1ccccc1 (stereo not drawn)	none (no result: HIF activator, NR2E3 ag-2)
Nc1nc2cc3c(cc2cc1C(=O)NCc1ccc(F)cc1)OCO3	NR2E3 ag-1 88 (no result: HIF activator, EBV LMP1 NFkB, NR2E3 ag-2) | NR2E3 ag conf 94 | VP16 counter 72
NC(=S)NN=C1c2ccccc2-c2ccccc21	NR2E3 ag-1 72 | NR2E3 ag conf inactive | VP16 counter inactive
CC[C@@H](C(=O)[C@@H](C)[C@@H](O)[C@H](C)CCc1ccc(C)c(O)c1C(=O)O)[C@H]1O[C@](CC)([C@H]2CC[C@](O)(CC)[C@H](C)O2)C[C@@H]1C	NR2E3 ag-1 104, TROY signal inh 76 | NR2E3 ag conf 98 | VP16 counter 91
CCOc1ccc2nc(COC(=O)c3cccs3)c(C(=O)c3ccccc3)[n+]([O-])c2c1	none
CCN(CC)CCOC(=O)c1ccc(NC(=O)CSc2nnc(-c3cccs3)n2CC)cc1	none (no result: HIF activator, NR2E3 ag-2)
CC1CCCC(C)N1c1nnc(NC(=O)c2cc(-c3ccc(Br)cc3)on2)s1 (stereo not drawn)	none
CCC1CCCCN1C(=O)c1cc(COc2ccc(-n3cncn3)cc2)on1 (stereo not drawn)	none | NR2E3 ag conf inactive | VP16 counter inactive
CCOC(=O)c1cc(C#N)c(N2CCN(C(=O)c3cccc(C(F)(F)F)c3)CC2)nc1C(F)(F)F	none (no result: HIF activator) | NR2E3 ag conf inactive | VP16 counter inactive
Cc1cc(C2=NNC(=NC3CC3)SC2)c(C)n1-c1ccccc1F	NR2E3 ag-1 94, EBV LMP1 NFkB 78, TROY signal inh 89 | NR2E3 ag conf 89 | VP16 counter 91
Cn1c(-c2ccc(F)c(F)c2)cc2onc(-c3ccccc3)c2c1=O	none (no result: HIF activator)
COc1ccc(/C=N/N=C2\CC3CCC2(C)C3(C)C)cc1O (stereo not drawn)	NR2E3 ag-1 74 | NR2E3 ag conf inactive | VP16 counter inactive
O=C(NC1CCCCC1)C(c1ccccc1)N(C(=O)c1csnn1)C1CC1 (stereo not drawn)	none
COC(=O)c1ccc(NC(=O)c2cc[n+]([O-])cc2)cc1	none
C[C@H]1CN([C@@H](C)CO)C(=O)CCCn2cc(nn2)CO[C@@H]1CN(C)C(=O)c1cc(-c2ccccc2)on1	none (no result: HIF activator, NR2E3 ag-2)
CC(CNC(=O)CN1C(=O)C(=O)N(C2CCCC2)C1=O)c1ccccc1 (stereo not drawn)	none (no result: HIF activator)
Cn1ccnc1SCC(=O)NCC(=O)Nc1ccc(F)c(F)c1F	none (no result: HIF activator, NR2E3 ag-2)
CCCNC(=O)C1(C)CCCN(Cc2ccc(-n3ccnc3)cc2)C1 (stereo not drawn)	none (no result: HIF activator, EBV LMP1 NFkB, NR2E3 ag-2)
Cc1cc(CN(C)C(=O)c2cc(COc3ccc4ncccc4c3)on2)on1	none | NR2E3 ag conf 73 | VP16 counter inactive
COc1ccccc1CC(=O)O/N=C(\N)Cc1cccc2ccccc12	none
COC(=O)c1cc(NC(=O)CC(=O)c2cccc(N)c2)cc(C(=O)OC)c1	none (no result: HIF activator, NR2E3 ag-2)
CC(C)(C)c1ccc(-n2ncc3c2CCCC3NC(=O)CN2CCOC2=O)cc1 (stereo not drawn)	none | NR2E3 ag conf inactive | VP16 counter inactive
CCc1nc2ccc(C(=O)Nc3cccc(NS(C)(=O)=O)c3)cn2c1N(C)C(=O)c1cccc(OC)c1	none (no result: HIF activator, EBV LMP1 NFkB, NR2E3 ag-2)
Cc1ccc(-c2nc(NC(=O)c3nn(C)cc3[N+](=O)[O-])sc2C)cc1	none
O=c1[nH]c(SCC2CCCCO2)nc2ccccc12 (stereo not drawn)	none
Cc1ccccc1NC(=O)CSc1nnc(NC(=O)c2ccco2)s1	none
Cc1nc2ccccc2n1Cc1ccc(Br)cc1	NR2E3 ag-1 84 | NR2E3 ag conf 94 | VP16 counter 85
OC[C@@H]1CN(Cc2ccc3c(c2)OCO3)C[C@H](n2cnc3c(N4CCOCC4)ncnc32)O1	none (no result: HIF activator, EBV LMP1 NFkB, NR2E3 ag-2)
CCCCCOc1ccc(NC2=CC(=O)CCC2)cc1	none
Nc1ncc(Br)cc1S(=O)(=O)Nc1cc(C(F)(F)F)cc(C(F)(F)F)c1	NR2E3 ag-1 109, TROY signal inh 56 | NR2E3 ag conf 101 | VP16 counter 90
CCN(C(=O)COC(=O)CCc1ccccc1)c1ccccc1	none
Cc1cccc(CSC(Nc2ccc(F)cc2)=C(C#N)C#N)c1	NR2E3 ag-1 97 | NR2E3 ag conf 98 | VP16 counter 93
CC(Sc1nc2ccccc2c(=O)n1C)C(=O)N(C)C1CCCCC1 (stereo not drawn)	NR2E3 ag-1 95 | NR2E3 ag conf 92 | VP16 counter 76
Cc1cc(C)c(S(=O)(=O)/N=C2/C=C(Sc3ncn[nH]3)C(=O)c3ccccc32)cc1C	NR2E3 ag-1 102, TROY signal inh 59 (no result: HIF activator) | NR2E3 ag conf inactive | VP16 counter inactive
c1ccc2c(c1)oc1c(NCc3ccc4c(c3)OCO4)ncnc12	NR2E3 ag-1 73 | NR2E3 ag conf 90 | VP16 counter 75
Cc1nc2ccc(S(=O)(=O)Nc3cccc(-c4nc5cccnc5s4)c3)cc2s1	NR2E3 ag-1 71 | NR2E3 ag conf 76 | VP16 counter inactive
CC(C(=O)NC(=O)NC1CCCCC1)N(C)CC(=O)Nc1ccc(F)c(F)c1F (stereo not drawn)	none
CCCn1c(C)cc(C(=O)CN2C(=O)c3ccccc3S2(=O)=O)c1C	EBV LMP1 NFkB 82 (no result: HIF activator, NR2E3 ag-2) | NR2E3 ag conf inactive | VP16 counter inactive
